According to publication PMC8494022 (Chemical Science, 2021):
pIC50: −log10 of the molar value.

Key:
[1] = system: CT26 cells; assay: Cellular uptake of FITC-labeled albumin with endocytosis inhibitors; assay type: cell-based, murine (Balb/c); settings: 1 h inhibitor pretreatment, uptake after 3 h
[2] = Reduction kinetics with ascorbic acid by NMR; assay type: physicochemical; settings: 100 μM, ascorbic acid 10 eq., cell-free, pD 7.4, 37°C
[3] = cited from earlier work
[4] = Pharmacokinetic of single dose in serum; assay type: in vivo, Balb/c mice
In short: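 Naive BALB/c mice (n = 4 per group) received a single i.v. dose equimolar to 9 mg kg−1 oxaliplatin. Serum was sampled between 0.08 h and 336 h, and serum versus blood clot was compared at 24 h. Platinum was quantified by ICP-MS and used for concentration–time curves, AUC and terminal elimination half-life.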

[5] = system: CT26 tumors; assay: Histological evaluation of treated tumors; assay type: in vivo, Balb/c mice; settings: tumors day 12, H&E-stained
In short: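 CT26-bearing BALB/c mice dosed i.v. twice weekly for two weeks, equimolar to 9 mg kg−1 oxaliplatin. Tumors were collected on day 12, 24 h after the last dose. Apoptotic and mitotic cells were counted in H&E sections. Percentages of cleaved caspase-3-positive and Ki-67-positive cells were scored by image analysis. One-way ANOVA with Dunnett's test.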

[6] = system: CT26 cells; assay: Cytotoxicity, MTT-based cell viability assay; parameters: species or system murine (Balb/c)
In short: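 MTT-based viability of CT26 cells after 72 h drug exposure, alone or with 100 μM ascorbic acid co-treatment. Values are means ± SD of one representative experiment run in triplicates.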

[7] = system: CT26 cells; assay: Cellular platinum uptake determined by ICP-MS; assay type: cell-based, murine (Balb/c); settings: MβCD, CHP, EIPA 1 h pretreatment, uptake after 3 h
[8] = system: CT26 tumors; assay: Allograft anticancer activity experiments; assay type: in vivo; settings: CT26-bearing BALB/c mice
In short: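 CT26 allografts in immune-competent BALB/c mice; test compounds and oxaliplatin given i.v. twice weekly for two weeks at doses equimolar to 9 mg kg−1 oxaliplatin. Body weight was followed. Tumor growth is reported as mean ± SEM and compared by two-way ANOVA. Overall survival was plotted as Kaplan–Meier curves and compared by log-rank test with Mantel–Cox posttest.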

Compound: CCN(c1nc(N)c(C(=O)NC(=N)N)nc1Cl)C(C)C [EIPA, 5-(N-ethyl-N-isopropyl)amiloride]
- impact on uptake of FITC-labeled albumin [1]: had no impact on albumin uptake

Compound: CC(=O)[O][Pt]([NH2])([Cl])([Cl])([NH]C1CCCCC1)[O]C(C)=O [Satraplatin, satraplatin]
- time to complete reduction [2]: < 24 h

Compound: COc1cccc2c1C(=O)c1c(O)c3c(c(O)c1C2=O)C[C@@](O)(/C(CO)=N/NC(=O)CCCCCN1C(=O)C=CC1=O)C[C@@H]3O[C@H]1C[C@H](N)[C@H](O)[C@H](C)O1 [aldoxorubicin]
- in vivo elimination half-life [3]: 2.3 h
- time at which tumor accumulation reached a plateau ([3]; no further increase during the next 24 h): 2 h

Compound: COc1cccc2c1C(=O)c1c(O)c3c(c(O)c1C2=O)C[C@@](O)(C(=O)CO)C[C@@H]3O[C@H]1C[C@H](N)[C@H](O)[C@H](C)O1 [doxorubicin]
- concentration in blood, share of the initial amount ([3]; 15 min after i.v. injection): less than 2%
- in vivo elimination half-life [3]: in the order of minutes

Compound: O=C1[O][Pt]2([NH][C@@H]3CCCC[C@H]3[NH]2)[O]C1=O [oxaliplatin]
- serum concentration at first sampling time point relative to KP2156 ([4]; 5 min, equimolar application): drastically lower than for KP2156
- total clearance relative to KP2156 ([4]; single i.v. dose): at least one order of magnitude higher than that of KP2156
- terminal elimination half-life (t ½) ([4]; single i.v. dose equimolar to 9 mg kg−1 oxaliplatin): 32.5 h
- change of mitotic cells [5]: significant increase of mitotic cells
- impact of ascorbic acid co-treatment on activity (cell viability) ([6]; 100 μM AA, 72 h): no relevant impact
- pIC50 ([6]; after 72 h): ~5.46
- impact of endocytosis inhibitors on cellular drug uptake [7]: neither accumulation of oxaliplatin nor KP2157 were affected by endocytosis inhibition
- impact on tumor growth ([8]; i.v. twice a week for two weeks, equimolar to 9 mg kg−1 oxaliplatin): significant activity
- day at which treated tumors progressed again ([8]; same scheme): ~15 days

Compound: methyl-β-cyclodextrin [MßCD]
- impact on uptake of FITC-labeled albumin [1]: significantly reduced
